Sampled rows, rich in hits. Any-hit rate of the full collection: about 3.1%.
KCNQ1 act – potentiators or activators of human KCNQ1 potassium channel | B-score at 10 µM | AID 2648 | CHO-K1 KCNQ1, thallium flux FluxOR fluorescence; stronger effect = higher value | actives 0.35% (n = 310,000);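 active = fluorescence ratio B-score, a plate-corrected score, at least three library SD, with initial intensity B-score within 5 SD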
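Assay system: stable KCNQ1 CHO-K1 line; medium: assay buffer, equal DMSO in all wells; timing: 90 min dye loading and 20 min compound exposure, both at room temperature; technique: kinetic FluxOR thallium fluorescence, 10-s 1-Hz baseline, 110-s post-stimulus read; read-out basis: B score of baseline-normalized fluorescence ratio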
KCNQ1 block – human KCNQ1 channel inhibition. P51787. CHO-K1 KCNQ1, FluxOR thallium flux fluorescence; stronger effect = higher value. B-score at 10 µM. actives 1.3% (n = 310,000). AID 2642;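 active = compounds whose thallium flux B-score, printed positive for inhibition, exceeds three library SD while starting fluorescence stays within three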;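 also: channel opened by potassium depolarization with thallium stimulus after 20 min compound exposure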
hERG rescue – hERG (human) protection from proarrhythmic block; actives 0.51% (n = 310,000); CHO-hERG, FluxOR thallium flux, dofetilide IC70 present; activation (rescue from dofetilide block), less the hit threshold, % at 10 µM;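 active = activation above the mean of controls blocked by dofetilide plus 5 SD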;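 also: thallium influx through hERG after potassium depolarization seen as dye fluorescence rise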
KCNK9 inh – inhibitors of human KCNK9 two-pore domain potassium channel; HEK293 KCNK9, FluxOR thallium flux fluorescence; stronger effect = lower value; B-score at 10 µM; Q9NPC2; AID 488922; actives 1.2% (n = 310,000);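 active = ratio B-score over 3 SD below the library mean, with starting fluorescence within 5 SD of its mean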;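 also: negative B-score means less thallium flux so channel inhibition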
KCNK3 inh – human KCNK3 channel inhibition, primary screen; CHO-KCNK3 thallium flux, FluxOR fluorescence; stronger effect = lower value; O14649; B-score at 10 µM; AID 602410; actives 0.84% (n = 340,000);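 active = B-score under library mean minus 4 SD, starting fluorescence ratio at most library mean plus 5 SD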;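 also: more negative B-score means stronger inhibition of thallium flux through KCNK3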
An asterisk follows results filed as active; i = inactive; x = no result given.

SMILES | KCNQ1 act | KCNQ1 block | hERG rescue | KCNK9 inh | KCNK3 inh
COc1ccc(Cl)cc1N1Cc2ccccc2C1 | i | i | -0.2 | -7.23* | i
CC(=O)NS(=O)(=O)c1ccc(NC(=O)/C=C/c2cn(-c3ccccc3)nc2-c2ccccc2)cc1 | i | i | -4.5 | i | i
COc1cc(/C=C2/SC(=S)N(Cc3ccccc3)C2=O)cc(Cl)c1O | i | i | -10.7 | i | i
COc1cc(/C=C2/C(=O)N(c3ccc(Br)cc3)N=C2C)cc(OC)c1OC | i | 8* | -7.8 | i | i
Fc1ccc(CNC(=S)Nc2ccc(Cl)cc2)cc1 | i | i | -6.3 | i | i
COc1ccc(-c2c[n+]3c(n2-c2ccc(C)cc2)CCCCC3)cc1 | i | 9* | -21.6 | i | i
CCc1cc2c(=O)n(CCC(C)C)c(=S)[nH]c2s1 | 35* | i | 25.8* | i | i
Cc1ccc(S(=O)(=O)N2CCCCC2)cc1NC(=O)CSc1ncnc2ccccc12 | i | i | -12.5 | i | i
O=c1cc(-c2ccc(Cl)cc2)nc(N2CCN(c3ccccc3)CC2)[nH]1 | i | i | -5.6 | -7.22* | i
Cc1cc(C)c2sc(N(CCCN(C)C)C(=O)c3ccc(S(=O)(=O)N4CCCc5ccccc54)cc3)nc2c1 | i | 6* | -17.5 | i | i
O=c1c(Cl)c(O)ccn1C1OC(CO)C(O)C1O (centres undefined) | x | x | x | x | i
CC1(C)Cc2c(sc3[nH]c(=S)n(Cc4ccccc4)c(=O)c23)CO1 | 34* | i | 4.7* | i | i
CS(=O)(=O)N(CC(=O)N1CCCCCC1)c1cc(Cl)ccc1Cl | i | i | -1.9 | i | i
CCOC(=O)c1sc(=NC(=O)c2cccc(Br)c2)n(C)c1C | i | i | -8.6 | i | i
Cc1cc(C(F)(F)F)n(-c2nc(C(=O)NN)cs2)n1 | i | i | 5.0* | i | i
Cc1ccc2oc(C(=O)N3CCN(CCO)CC3)c(C)c2c1 | 9* | i | 8.5* | i | i
Nc1c(-c2cccc(Cl)c2)cnn1-c1ccccc1 | i | i | -8.0 | -7.57* | i
NNc1nc2c(F)cccc2s1 | i | i | -9.0 | i | i
CC1(C)CC(=O)CC(=NCC(=O)O)C1 | i | i | 4.7* | i | i
Cn1c(CC(=O)Nc2ccc(Cl)cc2)nnc1SCC(=O)N1CCOCC1 | i | i | -6.5 | i | i
COc1ccc(-c2noc(CSc3nc4ccccc4c(=O)n3-c3ccc(C)cc3)n2)cc1 | i | i | -5.2 | i | i
C[n+]1ccc(/C=C/c2c[nH]c3ccc(F)cc23)cc1 | i | 11* | -18.0 | -6.69* | i
CCc1cccc(NS(=O)(=O)c2csc(C(N)=O)c2)c1 | i | i | -9.9 | i | i
CN1CCN(c2ccccc2NC(=O)c2ccc(-c3ccccc3[N+](=O)[O-])o2)CC1 | i | i | -20.4 | i | i
CC(C)NC(=O)[C@H](CSCc1ccccc1)N1Cc2ccccc2C1=O | i | i | -6.2 | i | i
COc1cc(-c2nc3c4ccccc4nc(=S)n3[nH]2)cc(OC)c1OC | i | i | -8.3 | i | i
O=C(Nc1ccc(Cl)c(NC(=O)c2cccs2)c1)c1ccco1 | i | i | -4.9 | i | i
